This sample holds only a part of the variants without activity. Bounds are passed on as bounds.

To fix the notation:
B1: tRNA (parent)
chain: GUUCCGUUGGCGUAAUGGUAACGCGUCUCCCUCCUAAGGAGAAGACUGCGGGUUCGAGUCCCGUACGGAACG

This data set covers variants of B1. Nature of the data set: yeast fitness relative to wild type (ratio to wild type); higher = fitter; tRNA-Arg(CCU), competitive growth, 37 C, YPD. The gist of the method:
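Genotype frequency changes were the basis for Darwinian fitness relative to wild type. The frequencies came from 100-nucleotide paired-end sequencing of gene amplicons from the start population and each end population of pooled yeast strains with tRNA-Arg(CCU) gene variants at the native locus. Competition ran in YPD at 37°C for 24 hours in six replicates, genotypes needed ≥ 100 starting reads, and estimates < 0.5 were set to 0.5.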
On to G10A A14U C31A U35G C46A A65U, for which the yeast fitness is at most 0.5.
As to G10A A42U U59A, the yeast fitness is at most 0.5.
G10A C29U G44C: the yeast fitness was at most 0.5.
The result for G10A A43G G56U A69G reads at most 0.5; that for G9C U26C C34G A37G C60G A65C, at most 0.5.
The same measure for G10A C24G: 0.517.
The result for G10A C24U reads 0.977; that for G10A A36C C66U, at most 0.5.
Consider G10A C11G G44A C49G A65U, for which the yeast fitness is at most 0.5.
The same measure for G10A C33U A40G C55G A65C: at most 0.5; for G10A A14C C27G C46G A65G: at most 0.5; for G9C U16G A37C: 0.735.
The same measure for G10A C30A G48A: 0.559; for G10A C34A: 0.712.
As for G10A A21G C24A C66U, the yeast fitness is at most 0.5.
In the case of G9C U32A C55U A57U C62A, the yeast fitness was at most 0.5.
G9U A14G G18A C46A C49G: the yeast fitness is at most 0.5.
The result for G10A C22G C27U G56A C66G reads 0.504; that for G10A A15C C34A C49U C61G, 0.603.
The result for G10A A21G G67C reads 0.617.
The result for G10A A15C G25A C55G U59C C60U G67U reads at most 0.5.
As for G10A C22G G58C, the yeast fitness is at most 0.5.
The same measure for G10A A20C C27G A40G A70C: at most 0.5; for G10A A36C A37G C49A: at most 0.5; for G10A C49G: 0.668.
The same measure for G10A C49U: 0.697; for G9U G63A: 0.71; for G10A A36C A45C: 0.634.
The result for G10A A14C C22U reads at most 0.5.
G10A C61G C66U A69U: the yeast fitness is at most 0.5.
The same measure for G10A A15U A21C G25C C62A: at most 0.5.
The result for G10A C22U reads 0.647.
The same measure for G10A C60A: 0.691; for G10A C31U C34A A40G A65U: at most 0.5.
G9C U13C A43U: the yeast fitness was 0.618.
The result for G10A C22U U47C G68A reads at most 0.5; that for G10A A14U C66U, at most 0.5.
The result for G10A A43G G50A reads 0.573; that for G9C U19C G23C U59A G68C, 0.548.
The result for G10A C30A A42G A43U reads at most 0.5; that for G10A C11A A15C C24A C34A C46G G51A, at most 0.5.
For G10A A43G G52C U53C G63C, the yeast fitness is at most 0.5.
The result for G10A A37C A42G reads at most 0.5.
The same measure for G9C U28C C31U: at most 0.5; for G10A C30U C33G U64C: 0.662; for G10A A70C: 0.856.
The same measure for G10A A70U: 0.894.
Take G9U U16G: the yeast fitness came out at 0.612.
The same measure for G10A A20C A57C: at most 0.5; for G10A C29U C30G C34A: at most 0.5; for G9U A43G: 0.817.
The result for G9C U47G reads 0.595; that for G9C U47C, 0.632; that for G10A C33U A45U G48C U64A A70U, at most 0.5.
The result for G10A C31G G44A G56C reads at most 0.5; that for G10A A21C C22A G25C G38A U59A C60U, at most 0.5; that for G9C U26C C34G A37G, 0.591.
For G10A C24G G39C C66U, the yeast fitness is at most 0.5.
For the variant G10A C30U G41A A69C, the yeast fitness is 0.548.
The result for G10A A36G U59C A70G reads at most 0.5; that for G10A C22U A70U, at most 0.5.
The same measure for G10A A15C G25A: 0.582; for G10A A15C G39C: at most 0.5; for G10A C33U A65U: at most 0.5.
The same measure for G10A A40C: 0.771.
For the variant G10A A20G U26C A69C A70G, the yeast fitness was at most 0.5.
The same measure for G9C U16C C66U: at most 0.5; for G10A A21G C29A U53C C61G G67A A69C: at most 0.5; for G10A C24G G68A: 0.735.
Turning to G10A A45U, the yeast fitness came out at 0.673.
As for G10A A45C, the yeast fitness is 0.66.
Regarding G10A C24G C34U G63C, the yeast fitness is at most 0.5.
The same measure for G10A A36C A42U: 0.557; for G10A A45C C49U: 0.652; for G9C U19C C31A G58C A70U: at most 0.5.
Regarding G10A A20U C30U G56A A65G C66A G68C, the yeast fitness was at most 0.5.
The result for G9C U13C C30G C61U reads at most 0.5; that for G9C U16G A65U, at most 0.5.
The same measure for G9C U32A G56C: at most 0.5; for G10A A20G C46U G50U C55U: at most 0.5.
As for G9C U28A A45C G48C C62G, the yeast fitness came out at 0.545.
The result for G9C U28C A37C C46G reads 0.768; that for G9C U19C G48A, 0.901; that for G9C U13A G17C, at most 0.5.
The same measure for G10A A57U: 0.607.
The result for G10A A57G reads 0.852.
In the case of G10A A20U, the yeast fitness is 0.786.
The result for G10A A20G reads 0.649.
Turning to G10A C30U C60G C66U, the yeast fitness was at most 0.5.
The same measure for G10A A20G A40C A42C: at most 0.5; for G10A C31A U32C G41C: at most 0.5; for G10A A36C A43U: 0.573.
In the case of G10A A69C, the yeast fitness was 0.858.
With G10A A69G, the yeast fitness is 0.641.
The result for G10A A69U reads 0.732; that for G9C U19C C31A C55U A69C, 0.547; that for G10A C61A, at most 0.5.
The result for G10A C61G reads at most 0.5.
The same measure for G10A C61U: 0.744; for G10A A15C A45C C49G G67U A69C: at most 0.5; for G10A A21U A70C: at most 0.5.
Take G10A A21G C22A C31A A40G C46G: the yeast fitness is at most 0.5.
The same measure for G10A C29A C66U G67U G68A: 0.56; for G10A C27G C60A: at most 0.5; for G10A A15U: 0.681.
The same measure for G10A A15C: 0.613.
In the case of G10A C55A, the yeast fitness was found to be 0.67.
The same measure for G10A A21G C22U C55U: at most 0.5.
As to G10A A14G C46A A57G, the yeast fitness was at most 0.5.
In the case of G10A A69C A70C, the yeast fitness is at most 0.5.
The same measure for G10A A21C: 0.693.
The result for G10A A21G reads 0.878; that for G10A A21U, 0.609.
The same measure for G9U C11A A14G C24U G41C C55G: at most 0.5; for G9C U28C G44C G51A: at most 0.5.
Turning to G10A A20U C30A C62U, the yeast fitness is at most 0.5.
Turning to G10A C11U, the yeast fitness was 0.777.
The result for G10A C11G reads 0.565; that for G10A A15U A21C G25C G56A, at most 0.5; that for G10A C27G G38A A42G, 0.661.
The same measure for G9C U13A G25A A40C C66U: at most 0.5; for G10A A14C: 0.539.
The same measure for G10A A14G: 0.671.
Consider G10A A21C C61G U64C, for which the yeast fitness is at most 0.5.
The same measure for G9C U13C U47G: at most 0.5; for G10A A37U A65U: at most 0.5.
G10A A43U A69C: the yeast fitness is 0.887.
The same measure for G10A A40U G52C: at most 0.5; for G10A A20C G38A G41A C49U A57U: at most 0.5.
The result for G10A C60G A70U reads at most 0.5.
The result for G9C U19C reads 0.764.
For the variant G9C U28C A42U U47C, the yeast fitness was determined as 0.54.
G9C U28C: the yeast fitness came out at 0.675.
The same measure for G9C U32A: 0.648; for G10A C11A A14G A15G G38A: at most 0.5; for G10A A15U A70G: at most 0.5.
For G9C G52C C60A, the yeast fitness is at most 0.5.
The same measure for G10A C27A A36U A37U G48C C61G A69U: 0.576; for G10A C22U G68A: at most 0.5.
The same measure for G10A C34U A43G: at most 0.5; for G9U A69C: 0.909; for G10A A21G C30A A42C: at most 0.5.
With G9C U28G C55G A69U, the yeast fitness is at most 0.5.
The result for G9U C34U G41A reads at most 0.5; that for G10A A42G A65G, at most 0.5.
The same measure for G9C U19C C24U C27A G68A: at most 0.5.
The same measure for G10A A15G C34G G68C: at most 0.5; for G10A A15G C34G G68A: at most 0.5; for G10A C24A G52U: at most 0.5.
On to G10A A15G C49G G68U, for which the yeast fitness was at most 0.5.
The result for G10A A15G A42C G50C reads at most 0.5; that for G10A C29A A45U, at most 0.5; that for G10A A15U A21C G25C, 0.533.
For G10A C30A C62A, the yeast fitness was at most 0.5.
The result for G10A A20C G38A G41A C49U A65U reads at most 0.5; that for G9C U13G U28C G41C A43C A45U U47C C49G U53G A69C, at most 0.5.
The same measure for G10A C34A U35A U54C: 0.522; for G10A C30G G68A: at most 0.5; for G10A C22A A43G C55A: at most 0.5.
As for G10A A45U U53G A65C, the yeast fitness was at most 0.5.
On to G9C U35G G41A G56A A70C, for which the yeast fitness is at most 0.5.
The same measure for G10A C55G G58A: at most 0.5.
The same measure for G10A A65G A70C: 0.65; for G10A C33G A43G G58A G67A A69U: 0.543.
The same measure for G9U A14C C24U U35C C46G G52A C61A: at most 0.5.
As to G9U C29G A65U, the yeast fitness was at most 0.5.
The same measure for G10A C22U G56C A70U: at most 0.5.
